Calls of active or inactive are those of the source. The calls are words filed in the database; no cut-off is given here.
Columns and labels:
[1] = biological target: T1, Protein deacetylase HDAC6 (Homo sapiens, UniProt Q9UBN7); assay: Inhibition of full length human recombinant N-terminal GST-tagged HDAC6 expressed in Sf9 cells using RHKK(Ac) as substrate after 90 mins by fluorimetric method
T1 sequence (Q9UBN7 whole entry): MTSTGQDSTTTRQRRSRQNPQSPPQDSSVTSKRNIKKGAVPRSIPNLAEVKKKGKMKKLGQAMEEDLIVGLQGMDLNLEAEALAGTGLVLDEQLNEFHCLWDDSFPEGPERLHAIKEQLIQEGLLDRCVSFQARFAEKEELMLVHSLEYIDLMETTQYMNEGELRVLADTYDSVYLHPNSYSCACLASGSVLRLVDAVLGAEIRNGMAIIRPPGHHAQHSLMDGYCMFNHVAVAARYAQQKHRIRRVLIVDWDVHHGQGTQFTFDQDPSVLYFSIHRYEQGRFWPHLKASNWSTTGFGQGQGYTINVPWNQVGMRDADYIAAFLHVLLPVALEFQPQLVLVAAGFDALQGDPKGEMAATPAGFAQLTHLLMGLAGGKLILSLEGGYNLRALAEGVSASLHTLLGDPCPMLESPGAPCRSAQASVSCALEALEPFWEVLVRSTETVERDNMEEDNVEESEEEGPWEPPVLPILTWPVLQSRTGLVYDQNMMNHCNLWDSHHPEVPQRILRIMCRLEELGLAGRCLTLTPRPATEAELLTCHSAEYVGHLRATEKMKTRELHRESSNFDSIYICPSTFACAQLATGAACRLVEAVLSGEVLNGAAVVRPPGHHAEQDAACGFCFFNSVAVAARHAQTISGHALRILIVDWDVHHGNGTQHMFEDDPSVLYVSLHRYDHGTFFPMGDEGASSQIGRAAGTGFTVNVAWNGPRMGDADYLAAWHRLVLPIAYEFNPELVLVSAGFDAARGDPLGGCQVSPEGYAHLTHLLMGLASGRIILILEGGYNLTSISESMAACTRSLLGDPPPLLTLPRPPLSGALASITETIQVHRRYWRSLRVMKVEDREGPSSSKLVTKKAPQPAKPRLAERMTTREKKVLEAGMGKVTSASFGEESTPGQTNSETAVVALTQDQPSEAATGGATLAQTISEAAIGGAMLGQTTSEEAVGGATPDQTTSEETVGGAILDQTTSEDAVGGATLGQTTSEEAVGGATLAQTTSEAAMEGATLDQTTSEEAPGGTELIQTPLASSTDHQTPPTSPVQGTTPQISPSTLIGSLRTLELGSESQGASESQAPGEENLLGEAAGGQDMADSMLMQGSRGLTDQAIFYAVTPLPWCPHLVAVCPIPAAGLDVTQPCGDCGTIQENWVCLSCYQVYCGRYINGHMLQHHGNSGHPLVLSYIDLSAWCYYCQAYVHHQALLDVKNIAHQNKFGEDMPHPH

[2] = test system: HCT-116; assay: Antiproliferative activity against human HCT116 cells after 48 hrs by SRB assay; assay type: functional; settings: HCT-116, 48 h
Method in brief: (§1)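 Cells seeded at 3-5 x 10³ cells/well. A T0 plate was fixed with 10% TCA at drug addition, and the rest were incubated 48 h with compound or DMSO, then TCA-fixed and stained with 0.4% SRB in 1% AcOH. Dye was extracted with 10 mM trizma base and read at 515 nm.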

[3] = test system: A549; assay: Antiproliferative activity against human A549 cells after 48 hrs by SRB assay; assay type: functional; settings: A549, 48 h; method in brief: as §1
[4] = species on record: Homo sapiens; assay: Selectivity ratio of IC50 for full length human recombinant C-terminal GST-tagged HDAC2 to IC50 for full length human recombinant N-terminal GST-tagged HDAC6
[5] = species on record: Homo sapiens; assay: Selectivity ratio of IC50 for full length human recombinant C-terminal FLAG-His-tagged HDAC1 to IC50 for full length human recombinant N-terminal GST-tagged HDAC6
[6] = test system: PC-3; assay: Antiproliferative activity against human PC3 cells after 48 hrs by SRB assay; assay type: functional; settings: PC-3, 48 h; method in brief: as §1
[7] = biological target: Histone deacetylase 1 (Homo sapiens, UniProt Q13547); assay: Inhibition of full length human recombinant C-terminal FLAG-His-tagged HDAC1 expressed in Sf21 cells using RHKK(Ac) as substrate after 60 mins by fluorimetric method
Histone deacetylase 1, sequence (Q13547 whole entry): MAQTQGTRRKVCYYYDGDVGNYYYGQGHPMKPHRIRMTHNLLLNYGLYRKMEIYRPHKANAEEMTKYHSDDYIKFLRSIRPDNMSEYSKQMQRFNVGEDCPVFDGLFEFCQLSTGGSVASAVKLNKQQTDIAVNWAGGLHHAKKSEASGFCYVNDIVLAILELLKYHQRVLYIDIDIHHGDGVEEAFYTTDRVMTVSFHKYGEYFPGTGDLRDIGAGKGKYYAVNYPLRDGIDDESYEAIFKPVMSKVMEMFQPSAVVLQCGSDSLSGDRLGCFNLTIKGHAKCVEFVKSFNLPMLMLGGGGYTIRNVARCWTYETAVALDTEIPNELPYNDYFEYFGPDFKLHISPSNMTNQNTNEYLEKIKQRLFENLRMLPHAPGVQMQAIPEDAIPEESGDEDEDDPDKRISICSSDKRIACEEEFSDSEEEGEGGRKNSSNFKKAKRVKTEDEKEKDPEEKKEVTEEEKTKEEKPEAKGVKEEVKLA

[8] = biological target: Histone deacetylase 2 (Homo sapiens, UniProt Q92769); assay: Inhibition of full length human recombinant C-terminal GST-tagged HDAC2 expressed in insect cells using RHKK(Ac) as substrate after 60 mins by fluorimetric method
Histone deacetylase 2, sequence (Q92769 whole entry): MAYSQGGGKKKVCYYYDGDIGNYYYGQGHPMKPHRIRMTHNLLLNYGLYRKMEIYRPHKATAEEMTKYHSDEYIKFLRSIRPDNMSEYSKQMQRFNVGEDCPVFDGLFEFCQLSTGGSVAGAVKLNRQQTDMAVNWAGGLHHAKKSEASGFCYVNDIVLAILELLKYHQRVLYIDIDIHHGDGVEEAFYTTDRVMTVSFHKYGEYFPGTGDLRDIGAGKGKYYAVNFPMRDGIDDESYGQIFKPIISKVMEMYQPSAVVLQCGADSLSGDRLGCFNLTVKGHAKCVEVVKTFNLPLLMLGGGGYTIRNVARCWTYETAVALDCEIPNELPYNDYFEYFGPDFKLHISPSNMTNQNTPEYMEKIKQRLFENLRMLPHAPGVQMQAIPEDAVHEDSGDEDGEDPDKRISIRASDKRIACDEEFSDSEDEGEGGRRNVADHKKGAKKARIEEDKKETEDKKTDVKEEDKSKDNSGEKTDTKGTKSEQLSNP

[9] = test system: HCT-116; assay: Induction of apoptosis in human HCT116 cells assessed as increase in cleaved caspase 3 levels at 1.25 to 2.5 uM after 48 hrs Western blot method; assay type: functional, cell-based
[10] = test system: HCT-116; assay: Anticlonogenic activity against human HCT116 cells after 24 hrs by crystal violet staining-based assay; assay type: functional, cell-based
Method in brief: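 Cells exposed to a range of concentrations or DMSO vehicle for 24 h, washed, trypsinized and replated at 500 cells/well; after 14 days colonies were fixed and stained with 0.5% crystal violet in 70% EtOH. Colonies of more than 50 cells were counted, and survival fraction was taken relative to DMSO control.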

[11] = test system: HCT-116; assay: Cell cycle arrest in human HCT116 cells assessed as accumulation at sub-G1 phase after 48 hrs by propidium iodide staining-based flow cytometric method; assay type: functional
Method in brief: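 HCT116 cells treated 48 h, then fixed overnight in 75% EtOH at -20 °C and washed in cold PBS. They were incubated 30 min at room temperature in 0.1 M phosphate-citric acid buffer (pH 7.8) and stained with propidium iodide buffer containing 0.1% Triton X-100 and RNase A. The sub-G1 fraction was measured by flow cytometry.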

[12] = test system: HCT-116; assay: Induction of apoptosis in human HCT116 cells assessed as increase in cleaved PARP levels at 1.25 to 2.5 uM after 48 hrs Western blot method; assay type: functional, cell-based
[13] = species on record: Homo sapiens; assay: Inhibition of class 1 HDAC in human HCT116 cells assessed as upregulation of acetylated histone H3 levels at 2.5 uM after 6 hrs by Western blot method; assay type: cell-based
[14] = biological target: T2, Protein deacetylase HDAC6 (Homo sapiens) (UniProt Q9UBN7); assay: Inhibition of HDAC6 in human HCT116 cells assessed as upregulation of acetylated tubulin levels at 2.5 uM after 6 hrs by Western blot method; assay type: cell-based
T2 sequence (whole entry): T1 sequence (Q9UBN7 whole entry)
Method in brief: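 HCT116 cells treated 6 h with compound, then lysates probed by western blot for acetyl-tubulin, with ECL detection.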

SMILES | IC50 [1] [nM] | GI50 [2] [nM] | GI50 [3] [nM] | Ratio IC50 [4] | Ratio IC50 [5] | GI50 [6] [nM] | IC50 [7] [nM] | IC50 [8] [nM] | Acetylated tubulin upregulation (qualitative) [14] | Activity [9] | Activity [10] | Activity [11] | Activity [12] | Acetylated histone H3 upregulation (qualitative) [13]
CN(C)Cc1cn(S(=O)(=O)c2ccc(/C=C/C(=O)NO)cc2)c2ccccc12 | 16.7 | 520 | 1620 | 58 | 115 | 790 | 1930 | 970 | Active | Active | Dose-dependent effect | Dose-dependent effect | Active | inactive
CN(C)C(=O)c1cn(Cc2ccc(/C=C/C(=O)NO)cc2)c2ccccc12 | 8.5 | 750 | 3330 | 122 | 73 | 1890 | 627 | 1040 | Active | Active | Dose-dependent effect | Dose-dependent effect | Active | inactive
CN1CCc2c(c3ccccc3n2S(=O)(=O)c2cccc(/C=C/C(=O)NO)c2)C1 | 189 | 640 | 2450 | 16 | 14 | 1840 | 2700 | 3130 | – | – | – | – | – | –
CN(C)Cc1cn(Cc2ccc(/C=C/C(=O)NO)cc2)c2ccccc12 | 43.1 | 1390 | 3000 | 25 | 52 | 2550 | 2250 | 1120 | – | – | – | – | – | –
CN(C)C(=O)c1cn(Cc2ccc(C(=O)NO)cc2)c2ccccc12 | 8.01 | > 5000 | > 5000 | > 1250 | 714 | > 5000 | 5720 | > 10000 | – | – | – | – | – | –

Continued by falling IC50 [1], values first:

IC50 [1] [nM] | GI50 [2] [nM] | GI50 [3] [nM] | Ratio IC50 [4] | Ratio IC50 [5] | GI50 [6] [nM] | IC50 [7] [nM] | IC50 [8] [nM] | Acetylated tubulin upregulation (qualitative) [14] | SMILES | Activity [9] | Activity [10] | Activity [11] | Activity [12] | Acetylated histone H3 upregulation (qualitative) [13]
201 | 2490 | > 5000 | > 49 | 34 | > 5000 | 6910 | > 10000 | – | CN(C)C(=O)c1cn(S(=O)(=O)c2cccc(/C=C/C(=O)NO)c2)c2ccccc12 | – | – | – | – | –
96.4 | 1260 | 3690 | 24 | 22 | 2080 | 2130 | 2380 | – | Cc1c(CN(C)C)c2ccccc2n1Cc1ccc(/C=C/C(=O)NO)cc1 | – | – | – | – | –
89.3 | 540 | 1870 | 18 | 16 | 1030 | 1510 | 1640 | Active | CN(C)Cc1cn(S(=O)(=O)c2cccc(/C=C/C(=O)NO)c2)c2ccccc12 | Active | Dose-dependent effect | Dose-dependent effect | Active | inactive
84.9 | 500 | 1920 | 15 | 21 | 1690 | 1850 | 1340 | Active | Cc1c(CN(C)C)c2ccccc2n1S(=O)(=O)c1cccc(/C=C/C(=O)NO)c1 | Active | Dose-dependent effect | Dose-dependent effect | Active | inactive
41.8 | 730 | 2680 | 39 | 38 | 1690 | 1600 | 1650 | – | CN1CCc2c(c3ccccc3n2Cc2ccc(/C=C/C(=O)NO)cc2)C1 | – | – | – | – | –
21.7 | > 5000 | > 5000 | 562 | 328 | 3930 | 7130 | 12200 | – | CN(C)Cc1cn(Cc2ccc(C(=O)NO)cc2)c2ccccc12 | – | – | – | – | –
10.8 | 2140 | > 5000 | 135 | 186 | 3100 | 2010 | 1460 | – | CN(C)C(=O)c1cn(S(=O)(=O)c2ccc(/C=C/C(=O)NO)cc2)c2ccccc12 | – | – | – | – | –
6.17 | > 5000 | > 5000 | > 1620 | 1580 | > 5000 | 9730 | > 10000 | – | Cc1c(CN(C)C)c2ccccc2n1Cc1ccc(C(=O)NO)cc1 | – | – | – | – | –
